Experimental data: PubChem BioAssay
The source made the active and inactive calls.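 Rule for the calls, unless noted: active = fluorescence slope higher than the sample average by over 3 SD (cut at about -0.22 in these data, passing the limit was not always enough); inactive = the rest.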

Experiments:
[1] = inhibitors of TNFa-induced NFkB p65 translocation, primary screen, imaging, HUVEC, MLSMR starter and 10KST1 sets (AID 438;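 active = inhibition above 20% together with a positive visual image hit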;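 note: compound added about 3h40 before a 20 min TNFalpha stimulation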;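 for inhibition: signal is the nuclear over cytoplasmic p65 intensity ratio per well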); details: HUVEC TNFa-induced p65 nuclear translocation; cell count: measured here: nuclei count (cytotoxicity indicator), at 2.08 µM; inhibition: at 2 µM, stronger effect = higher value, 0% TNFa-plus-vehicle, 100% no-TNFa wells
[2] = endothelial E-selectin expression blockers – imaging, HUVEC, immunofluorescence, MLSMR starter and 10KST1 sets, primary screen (AID 487;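 active = visually confirmed hit in the image check and inhibition above 20%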;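 for inhibition: signal is fraction of cell area covered by stained E-selectin grains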;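 for nuclei count: 100% = median nuclei count of all wells on the same plate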); details: HUVEC TNFalpha-induced E-selectin immunofluorescence imaging, at 2 µM; inhibition: stronger effect = higher value; nuclei count: measured here: cell number, toxicity
[3] = Primary imaging screen for DUSP6 inhibitors that restore phospho-Erk in transfected HeLa cells, chemical complementation (AID 609;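 active = compounds giving at least 50% inhibition in the cell-based MKP-3 phosphatase rescue imaging test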;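 for inhibition: phospho-Erk level distribution per well compared with pooled transfected vehicle control wells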); details: HeLa MKP-3 transfected, phospho-Erk imaging KS statistic, at 10 µM, cells stimulated with TPA for 15 min
[4] = molecular target: Dual specificity protein phosphatase 6 (Homo sapiens) (UniProt Q16828); assay: as above; details: HeLa MKP-3 transfected, phospho-Erk imaging KS statistic; at 10 µM; stronger effect = higher value; cells stimulated with TPA for 15 min
Dual specificity protein phosphatase 6 (Homo sapiens), sequence (Q16828 whole entry, looked up): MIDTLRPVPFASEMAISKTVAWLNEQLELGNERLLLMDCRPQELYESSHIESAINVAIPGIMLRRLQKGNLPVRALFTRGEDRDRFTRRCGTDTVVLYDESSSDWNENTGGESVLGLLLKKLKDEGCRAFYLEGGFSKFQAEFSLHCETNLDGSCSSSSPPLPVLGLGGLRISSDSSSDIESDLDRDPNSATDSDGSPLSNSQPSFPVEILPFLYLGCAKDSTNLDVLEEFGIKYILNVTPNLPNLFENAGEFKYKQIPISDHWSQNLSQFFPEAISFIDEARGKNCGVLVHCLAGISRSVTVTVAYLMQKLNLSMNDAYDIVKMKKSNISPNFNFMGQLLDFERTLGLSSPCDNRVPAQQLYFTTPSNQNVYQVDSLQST

[5] = molecular target: Voltage-gated potassium channel subunit beta-2 (Rattus norvegicus) (UniProt P62483); assay: inhibitors of rat Kvbeta2 reductase activity – biochemical, NADPH fluorescence, primary screen (AID 622); details: recombinant KvBeta, 4-cyanobenzaldehyde reduction, at 10 µM, stronger effect = higher value;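 note: slope of raw intensity against log time taken from 70 to 1610 s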
Voltage-gated potassium channel subunit beta-2 (Rattus norvegicus), sequence (P62483 whole entry, looked up): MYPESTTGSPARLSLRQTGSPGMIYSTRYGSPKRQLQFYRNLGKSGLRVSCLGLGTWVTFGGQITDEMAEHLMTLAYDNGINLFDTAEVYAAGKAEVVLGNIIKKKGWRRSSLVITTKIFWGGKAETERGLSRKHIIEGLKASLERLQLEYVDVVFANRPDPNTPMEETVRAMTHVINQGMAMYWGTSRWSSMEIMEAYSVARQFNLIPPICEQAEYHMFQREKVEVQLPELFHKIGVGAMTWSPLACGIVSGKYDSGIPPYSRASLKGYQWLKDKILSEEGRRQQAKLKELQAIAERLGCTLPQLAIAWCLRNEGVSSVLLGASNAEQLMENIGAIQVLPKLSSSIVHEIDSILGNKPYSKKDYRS

[6] = molecular target: Voltage-gated potassium channel subunit beta-2 (Rattus norvegicus) (UniProt P62483); assay: enhancers of rat Kvbeta2 NADPH turnover – biochemical, NADPH fluorescence, primary screen (AID 623;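 active = NADPH fluorescence slope more negative than the mean of all samples by about 3 SD, 99.7% confidence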;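 note: fluorescence intensity change per second fitted from 20 to 320 s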); details: Recombinant KvBeta, NADPH fluorescence decrease slope, 10 min; at 10 µM; stronger effect = lower value
[7] = molecular target: Muscarinic acetylcholine receptor M4 (Homo sapiens) (UniProt P08173); assay: M4-linked GIRK flux change, two-sided – cell-based, HEK293 M4/GIRK, thallium flux, BTC-AM, M4 allosteric agonist project, primary screen (AID 625;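 active = fluorescence slope after compound addition differing from the mean of all tested samples at 99.7% confidence, mostly higher but some lower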;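 note: thallium influx through GIRK channels coupled to M4 in HEK293 cells with BTC-AM dye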); details: at 10 µM, actives lie on both sides
Muscarinic acetylcholine receptor M4 (Homo sapiens), sequence (P08173 whole entry, looked up): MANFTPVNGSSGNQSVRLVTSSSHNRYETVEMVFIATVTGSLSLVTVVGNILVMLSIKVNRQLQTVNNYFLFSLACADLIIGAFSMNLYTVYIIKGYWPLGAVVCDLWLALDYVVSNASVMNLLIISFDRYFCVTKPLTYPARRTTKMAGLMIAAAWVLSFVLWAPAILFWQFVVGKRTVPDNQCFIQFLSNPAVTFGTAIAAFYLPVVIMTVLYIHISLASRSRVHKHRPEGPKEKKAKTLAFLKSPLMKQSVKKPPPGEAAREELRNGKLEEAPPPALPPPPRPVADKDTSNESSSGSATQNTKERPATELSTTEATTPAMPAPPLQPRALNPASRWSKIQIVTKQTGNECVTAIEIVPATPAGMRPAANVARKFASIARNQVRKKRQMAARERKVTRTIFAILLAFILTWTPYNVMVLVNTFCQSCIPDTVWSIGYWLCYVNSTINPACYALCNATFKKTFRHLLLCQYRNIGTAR
Outline: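 System: HEK293 cells with M4 receptor and GIRK channels | Incubation: Cells overnight at 37 °C, BTC-AM loading 1 h, reads 2 min total | Technique: Kinetic BTC-AM fluorescence sampled at 1 Hz, 10 s pre-addition baseline | Measure: Post-addition slope, 15–24 s, of baseline-normalized fluorescence | Control set: Carbachol positive, DMSO negative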

[8] = inhibitors of larval lipid processing in zebrafish, primary screen, whole organism, PED6 fluorescence, gall bladder and intestine (AID 686;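 active = a full or partial loss of lipid-probe fluorescence in the fish gall bladder, intestine or both, judged by eye; inactive = no fluorescence loss, or compound toxic to the fish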;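 note: larvae 5 to 7 days old with five fish per well; signal comes from phospholipase A2 cleavage of quenched PED6 carried via bile; overnight exposure to compound and PED6 before scoring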); details: Zebrafish larvae PED6 lipid processing, fluorescence scoring; screened at 20 µM (by protocol)
Outline: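 Test system – live zebrafish larvae aged 5-7 days, whole organism · Buffer or medium – E3 fish medium · Reagent – quenched phospholipase substrate PED6, 100 nM final, ingested by larvae · Doses – 20 µM single dose · Incubation – overnight compound and PED6 incubation · Technique – visual fluorescence microscopy scoring of gall bladder, gut · Read-out basis – visual per-well fluorescence inhibition score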

[9] = loss of swimming-algae plug formation – whole organism, Chlamydomonas reinhardtii, WT vs cilia-less mutant, absorbance, 96-well, primary screen (AID 463189;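 active = inhibition at or above 50% relative to wild type and mutant plate controls; inactive = inhibition below 50%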;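 note: 0% = wild type cc124 cells in DMSO and 100% = ciliumless bld1 mutant cells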); details: Chlamydomonas reinhardtii gravitaxis, OD600 absorbance, 2 days; at 10 µM; stronger effect = higher value
[10] = measured here: cell density z-score
[11] = measured here: nuclear c-Myc green intensity z-score
[12] = measured here: nuclear pErk red intensity z-score, stronger effect = higher value

In the case of `CCOC(=O)C1=C(C)NC(=O)C1CC(=O)Nc1ccccc1` (configuration not stated), the cell count [1] was 377, the inhibition [1] was -4.8% (inactive) and the inhibition [2] was -73.4% (inactive). For the same molecule, the nuclei count [2] was 139%, the z-score [3, 10] was -0.173 and the z-score [3, 11] was 0.561. For the same molecule, the z-score [3, 12] was 0.408, the inhibition [4] was 3.42% (inactive) and the fluorescence slope [5] was -0.443 (inactive). For the same molecule, the NADPH fluorescence slope [6] was -0.000122 (inactive), the fluorescence slope [7] was 0.00567 (inactive) and the outcome [8] was “inactive”. The inhibition [9] was -5.87% (inactive).

For `Cc1cc2c(c(=O)n1Cc1ccccn1)C(c1ccc3c(c1)OCO3)C(C#N)=C(N)O2` (configuration not stated), the cell count [1] was 692, the inhibition [1] was -7.3% (inactive) and the inhibition [2] was -44.9% (inactive). For the same molecule, the nuclei count [2] was 183%, the z-score [3, 10] was 0.057 and the z-score [3, 11] was 2.34. The z-score [3, 12] was 0.285, the inhibition [4] was -2.91% (inactive) and the fluorescence slope [5] was -0.451 (inactive). For the same molecule, the NADPH fluorescence slope [6] was -5.4e-05 (inactive), the fluorescence slope [7] was 0.00525 (inactive) and the outcome [8] was “inactive”. The inhibition [9] was 11.3% (inactive).

With `O=c1cc(O)nc2n1CCCS2` the cell count [1] was 698, the inhibition [1] was 0.1% (inactive) and the inhibition [2] was 56.2% (inactive). For the same molecule, the nuclei count [2] was 144%, the z-score [3, 10] was 1.6 and the z-score [3, 11] was 0.755. The z-score [3, 12] was 0.757, the inhibition [4] was -9.53% (inactive) and the fluorescence slope [5] was -0.418 (inactive). The NADPH fluorescence slope [6] was -5.5e-05 (inactive), the fluorescence slope [7] was 0.00444 (inactive) and the outcome [8] was “inactive”. For the same molecule, the inhibition [9] was 0.661% (inactive).

In the case of `CCN(CC)c1nc(-c2cccc(OC)c2O)nc2ccccc12`, the cell count [1] was 624, the inhibition [1] was -3.5% (inactive) and the inhibition [2] was -45.9% (inactive). It also gave a nuclei count [2] of 171%, a z-score [3, 10] of -1.06 and a z-score [3, 11] of -1.37. The z-score [3, 12] was 0.629, the inhibition [4] was 4.37% (inactive) and the fluorescence slope [5] was -0.5 (inactive). The NADPH fluorescence slope [6] was -9.9e-05 (inactive), the fluorescence slope [7] was 0.005 (inactive) and the outcome [8] was “inactive”. The inhibition [9] was 15.7% (inactive).

For `COCCCn1c2nc3ccccc3nc2c2c(=O)n(-c3ccccc3OC)c(C)nc21`, the cell count [1] was 671, the inhibition [1] was -8.6% (inactive) and the inhibition [2] was -13.5% (inactive). For the same molecule, the nuclei count [2] was 185%, the z-score [3, 10] was 0.714 and the z-score [3, 11] was -0.748. For the same molecule, the z-score [3, 12] was 0.0802, the inhibition [4] was 9.07% (inactive) and the fluorescence slope [5] was -0.442 (inactive). For the same molecule, the NADPH fluorescence slope [6] was -3.7e-05 (inactive), the fluorescence slope [7] was 0.0072 (inactive) and the outcome [8] was “inactive”. For the same molecule, the inhibition [9] was 4.04% (inactive).

In the case of `NC(=O)C1CCN(C2OC(=O)c3ccccc32)CC1` (configuration not stated), the cell count [1] was 399, the inhibition [1] was -1.7% (inactive) and the inhibition [2] was -148% (inactive). It also gave a nuclei count [2] of 160%, a z-score [3, 10] of 0.349 and a z-score [3, 11] of 0.288. For the same molecule, the z-score [3, 12] was -0.804, the inhibition [4] was 5.65% (inactive) and the fluorescence slope [5] was -0.447 (inactive). For the same molecule, the NADPH fluorescence slope [6] was -8.4e-05 (inactive), the fluorescence slope [7] was 0.0046 (inactive) and the outcome [8] was “inactive”. For the same molecule, the inhibition [9] was 33.2% (inactive).

In the case of `CN(CCCCCC(=O)/C=N/O)Cc1ccccc1`, the cell count [1] was 673, the inhibition [1] was -7.2% (inactive) and the inhibition [2] was -29.9% (inactive). For the same molecule, the nuclei count [2] was 182%, the z-score [3, 10] was -0.259 and the z-score [3, 11] was -0.553. For the same molecule, the z-score [3, 12] was -0.0581, the inhibition [4] was -9.53% (inactive) and the fluorescence slope [5] was -0.493 (inactive). The NADPH fluorescence slope [6] was -9.8e-05 (inactive), the fluorescence slope [7] was 0.00525 (inactive) and the outcome [8] was “inactive”. The inhibition [9] was 23.8% (inactive).

For `N#Cc1nc(COc2ccc(Cl)cc2)oc1N1CCN(Cc2ccccc2)CC1`, the cell count [1] was 489, the inhibition [1] was -3% (inactive) and the inhibition [2] was -24.2% (inactive). For the same molecule, the nuclei count [2] was 139%, the z-score [3, 10] was -0.636 and the z-score [3, 11] was 0.047. The z-score [3, 12] was 1.31, the inhibition [4] was -2.29% (inactive) and the fluorescence slope [5] was -0.411 (inactive). The NADPH fluorescence slope [6] was -5.4e-05 (inactive), the fluorescence slope [7] was 0.00907 (inactive) and the outcome [8] was “inactive”. The inhibition [9] was 3.53% (inactive).

With `CCc1[nH]c(=O)c(C#N)c2c1CSC(C)(C)C2` the cell count [1] was 678, the inhibition [1] was -9.4% (inactive) and the inhibition [2] was -211% (inactive). For the same molecule, the nuclei count [2] was 166%, the z-score [3, 10] was 0.402 and the z-score [3, 11] was 0.0532. For the same molecule, the z-score [3, 12] was -0.896, the inhibition [4] was -6.06% (inactive) and the fluorescence slope [5] was -0.471 (inactive). The NADPH fluorescence slope [6] was -6.8e-05 (inactive), the fluorescence slope [7] was 0.00604 (inactive) and the outcome [8] was “inactive”. The inhibition [9] was 11.4% (inactive).

For `Cn1c(NCc2ccccc2)nc2c1c(=O)n(Cc1ccc(Br)cc1)c(=O)n2C`, the cell count [1] was 696, the inhibition [1] was -21.9% (inactive) and the inhibition [2] was -78.3% (inactive). For the same molecule, the nuclei count [2] was 171%, the z-score [3, 10] was 0.333 and the z-score [3, 11] was 0.526. For the same molecule, the z-score [3, 12] was 0.876, the inhibition [4] was 13.9% (inactive) and the fluorescence slope [5] was -0.47 (inactive). The NADPH fluorescence slope [6] was -5.2e-05 (inactive), the fluorescence slope [7] was 0.00559 (inactive) and the outcome [8] was “inactive”. The inhibition [9] was 36.1% (inactive).

For `C=CCn1c(=O)c(C(=O)NCCN(CC)CC)c(O)c2ccccc21`, the cell count [1] was 560, the inhibition [1] was 0% (inactive) and the inhibition [2] was -97% (inactive). For the same molecule, the nuclei count [2] was 170%, the z-score [3, 10] was 1.11 and the z-score [3, 11] was -0.484. The z-score [3, 12] was 1.3, the inhibition [4] was 27.8% (inactive) and the fluorescence slope [5] was -0.368 (inactive). The NADPH fluorescence slope [6] was -2.4e-05 (inactive), the fluorescence slope [7] was 0.00442 (inactive) and the outcome [8] was “inactive”. For the same molecule, the inhibition [9] was 42.6% (inactive).

For `CCOc1ccc(C2C(C#N)=C(N)Oc3cc(C)n(CCN4CCOCC4)c(=O)c32)cc1OCC` (configuration not stated), the cell count [1] was 556, the inhibition [1] was -10.8% (inactive) and the inhibition [2] was -15.2% (inactive). It also gave a nuclei count [2] of 167%, a z-score [3, 10] of -0.219 and a z-score [3, 11] of 1.25. For the same molecule, the z-score [3, 12] was -0.841, the inhibition [4] was -10.1% (inactive) and the fluorescence slope [5] was -0.458 (inactive). The NADPH fluorescence slope [6] was -4.1e-05 (inactive), the fluorescence slope [7] was 0.0054 (inactive) and the outcome [8] was “inactive”. For the same molecule, the inhibition [9] was 7.88% (inactive).

For `CCCc1nc2n[nH]c(N)c2c2c1COC(C)(C)C2`, the cell count [1] was 597, the inhibition [1] was -4% (inactive) and the inhibition [2] was -13.2% (inactive). For the same molecule, the nuclei count [2] was 168%, the z-score [3, 10] was -0.7 and the z-score [3, 11] was -1.13. The z-score [3, 12] was 1.4, the inhibition [4] was -11.9% (inactive) and the fluorescence slope [5] was -0.369 (inactive). The NADPH fluorescence slope [6] was -3.1e-05 (inactive), the fluorescence slope [7] was 0.00478 (inactive) and the outcome [8] was “inactive”. For the same molecule, the inhibition [9] was 10.6% (inactive).

For `O=C(CN1CCc2[nH]c3ccccc3c2C1)N1CCCCC1`, the cell count [1] was 538, the inhibition [1] was 3.2% (inactive) and the inhibition [2] was -91.5% (inactive). For the same molecule, the nuclei count [2] was 124%, the z-score [3, 10] was -1.09 and the z-score [3, 11] was -0.293. The z-score [3, 12] was -0.987, the inhibition [4] was 3.42% (inactive) and the fluorescence slope [5] was -0.446 (inactive). For the same molecule, the NADPH fluorescence slope [6] was -8.6e-05 (inactive), the fluorescence slope [7] was 0.00512 (inactive) and the outcome [8] was “inactive”. The inhibition [9] was -5.72% (inactive).
